From ChEMBL document CHEMBL2311539, “3,6-Diamino-4-(2-halophenyl)-2-benzoylthieno[2,3-b]pyridine-5-carbonitriles are selective inhibitors of Plasmodium falciparum glycogen synthase kinase-3” (J Med Chem, 2013)

Assays:
[1] = Inhibition of Plasmodium falciparum recombinant GSK-3 by radiometric protein kinase assay
In short: (§1)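 His6-tagged recombinant GSK-3 expressed in E. coli (TOP10/pBAD-Thio-TOPO for P. falciparum and T. gondii, arabinose-induced; BL21(DE3)-pRARE2/pET15 for C. parvum, IPTG at 15 °C), Ni-NTA purified. Assayed with 40 μM GS-1 phosphopeptide, 15 μM γ-33P-ATP in pH 7.5 Tris buffer with MgCl2, EGTA, DTT, heparin, BSA; 30 min, 30 °C; P81 paper, phosphoric acid washes, scintillation counting. DMSO controls; dose-response IC50, triplicate points.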

[2] = Inhibition of Cryptosporidium parvum recombinant His6-tagged GSK-3 expressed in Escherichia coli using GS-1 peptide as substrate after 30 mins by scintillation counting analysis in presence of gamma-33P-ATP; in short: as §1
[3] = Inhibition of pig GSK-3 by radiometric protein kinase assay; set-up: species or system Sus scrofa
In short: (§2)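 Native affinity-purified porcine GSK-3 in the radiometric assay: 40 μM GS-1 peptide, 15 μM γ-33P-ATP, pH 7.5 Tris/MgCl2/EGTA/DTT/heparin/BSA buffer, 30 min at 30 °C, P81 filter binding and scintillation counting. IC50 from dose-response curves with triplicate points; top concentration 10 or 100 μM.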

[4] = Inhibition of Toxoplasma gondii recombinant His6-tagged GSK-3 expressed in Escherichia coli using GS-1 peptide as substrate after 30 mins by scintillation counting analysis in presence of gamma-33P-ATP; type: cell-free; in short: as §1
[5] = target: T1, Mitogen-activated protein kinase 15 (Homo sapiens) (UniProt Q8TD08); experiment: Inhibition of ERK8 (unknown origin) at 10 uM
T1 sequence (whole entry): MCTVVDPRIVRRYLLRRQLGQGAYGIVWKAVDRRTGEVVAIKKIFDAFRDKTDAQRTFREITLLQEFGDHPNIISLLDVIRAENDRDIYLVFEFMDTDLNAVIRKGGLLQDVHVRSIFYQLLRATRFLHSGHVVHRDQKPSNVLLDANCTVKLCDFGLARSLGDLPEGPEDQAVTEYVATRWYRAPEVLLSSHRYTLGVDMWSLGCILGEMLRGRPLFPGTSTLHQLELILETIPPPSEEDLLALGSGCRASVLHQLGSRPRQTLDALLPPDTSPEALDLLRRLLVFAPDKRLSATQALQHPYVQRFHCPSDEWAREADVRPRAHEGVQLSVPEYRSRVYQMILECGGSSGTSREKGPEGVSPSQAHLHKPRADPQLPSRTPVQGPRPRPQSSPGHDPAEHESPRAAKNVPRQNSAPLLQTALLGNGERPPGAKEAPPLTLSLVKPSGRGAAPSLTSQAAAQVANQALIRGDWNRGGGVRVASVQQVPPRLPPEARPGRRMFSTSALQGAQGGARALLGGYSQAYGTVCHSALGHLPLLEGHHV
In short: (§3)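 Dundee human kinase selectivity panel (77 kinases); test compound at 1 and 10 μM, percentage kinase inhibition recorded.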

[6] = target: Mitogen-activated protein kinase 11 (Homo sapiens) (UniProt Q15759); experiment: Inhibition of P38beta MAPK (unknown origin) at 10 uM; in short: as §3
[7] = Inhibition of Plasmodium knowlesi recombinant His6-tagged GSK-3 expressed in Escherichia coli using GS-1 peptide as substrate after 30 mins by scintillation counting analysis in presence of gamma-33P-ATP
In short: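 P. knowlesi GSK3 gene in pBAD-Thio-TOPO, expressed in E. coli TOP10 (ampicillin, 37 °C, 0.02% arabinose for 4 h), Ni-NTA purified. Radiometric assay: 40 μM GS-1 peptide in buffer A pH 7.5 (MgCl2, EGTA, DTT, heparin, BSA) with 15 μM γ-33P-ATP, 30 min at 30 °C. P81 filter binding, scintillation counting. IC50 from triplicate dose-response curves.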

[8] = target: Glycogen synthase kinase-3 (Sus scrofa, UniProt B2LUN4+I6LNT8); experiment: Inhibition of pig GSK-3alpha/beta; in short: as §2

Sequence of Mitogen-activated protein kinase 11 (Homo sapiens) (Q15759 whole entry): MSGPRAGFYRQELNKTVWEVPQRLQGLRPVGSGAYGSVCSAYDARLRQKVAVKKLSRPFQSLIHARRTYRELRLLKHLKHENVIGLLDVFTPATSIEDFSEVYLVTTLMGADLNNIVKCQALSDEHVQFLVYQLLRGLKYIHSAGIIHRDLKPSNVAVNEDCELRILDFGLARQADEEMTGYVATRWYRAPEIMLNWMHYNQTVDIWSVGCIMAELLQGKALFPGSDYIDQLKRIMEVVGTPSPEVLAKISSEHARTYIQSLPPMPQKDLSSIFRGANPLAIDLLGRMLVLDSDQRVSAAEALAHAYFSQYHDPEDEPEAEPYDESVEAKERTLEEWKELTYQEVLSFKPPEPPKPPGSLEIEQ

IC50 [1]: 0.48 µM
IC50 [2]: > 100 µM
IC50 [3]: > 10 µM
inhibition [6]: > 50%
IC50 [7]: 2.45 µM
IC50 [8]: > 10 µM
Structure (SMILES): N#Cc1c(N)nc2sc(C(=O)c3cccc(Cl)c3)c(N)c2c1-c1ccccc1Cl
IC50 [4]: > 100 µM
inhibition [5]: > 50%
